Results reported in ChEMBL document CHEMBL1122226, “6-Aryl-4,5-dihydro-3(2H)-pyridazinones. A new class of compounds with platelet aggregation inhibiting and hypotensive activities” (J Med Chem, 1983).
Values after ≈ are worked out from the molar mass of the structure shown.

What was measured:
Rattus norvegicus [1] = test: Activity relative to dihydralazine for in vitro hypotensive activity in anesthetized rats; type: functional; conditions: in the assay text read “in vivo” for “in vitro”
Method in brief: (§1)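 Male Sprague-Dawley rats, 230-280 g, urethane-anesthetized (ip); carotid arterial pressure recorded continuously by pressure transducer. Compounds given ip at 2 mL/kg. ED20, dose lowering mean carotid pressure by 20%, from log dose–effect regression; dihydralazine as reference.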

Homo sapiens [2] = organism: Homo sapiens; test: Relative activity (compared to acetylsalicylic acid) for in vitro inhibition of collagen-induced human platelet aggregation; type: functional
Homo sapiens [3] = organism: Homo sapiens; test: In vitro inhibition of ADP-induced human platelet aggregation; type: functional
Method in brief: (§2)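 Human venous blood citrated with 10% v/v sodium citrate (3.8%); platelet-rich plasma spun at 300g, 10 min, 4 °C, used within 2 h. Compound in Me2SO (1% final) preincubated 10 min at room temperature; aggregation triggered by collagen 0.02 mg/mL final or ADP 0.85 μg/mL final; maximum rate read in Born aggregometer. EC50 from log dose–effect regression with 95% confidence limits.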

Rattus norvegicus [4] = test: In vitro hypotensive activity in anesthetized rats after intraperitoneal administration.; type: functional; conditions: ip, in the assay text read “In vivo” for “In vitro”; method in brief: as §1
Homo sapiens [5] = organism: Homo sapiens; test: In vitro inhibition of collagen-induced human platelet aggregation.; type: functional, organism-based; method in brief: as §2
[6] = In vitro inhibition of collagen induced aggregation of human plateles and the ratio of ED33 to EC50 was reported; type: functional
Method in brief: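 Ratio of oral ED33 (male Sprague-Dawley rats, 3 per dose, blood taken 1 h post-dose, collagen-triggered aggregation) to in vitro EC50 (human citrated platelet-rich plasma, 10 min room-temperature preincubation in 1% Me2SO, collagen 0.02 mg/mL final, regression-derived).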

Rattus norvegicus [7] = test: Ex vivo inhibition of collagen-induced rat platelet aggregation after peroral administration; type: functional; conditions: po
Method in brief: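 Male Sprague-Dawley rats, 200-250 g, dosed orally, three rats per dose. Blood drawn by heart puncture under ether 1 h post-dose; platelet-rich plasma prepared by centrifugation; aggregation induced with collagen 0.02 mg/mL final, maximum rate read in Born aggregometer.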

Rattus norvegicus [8] = organism: Rattus norvegicus; test: Relative activity in rats based on acetylsalicylic acid; type: functional

In the case of CC(C)NCC(=O)Nc1ccc(C2=NNC(=O)CC2)cc1.Cl, the Relative activity (Rattus norvegicus [1]) is reported as <0.34, the Relative activity (Homo sapiens [2]) is reported as ~23 and the EC50 (Homo sapiens [3]; Homo sapiens, read-out: EC50) is reported as ~46.4 µg/mL. For the same molecule, the ED20 (Rattus norvegicus [4]) was > 1 mg/kg and the EC50 (Homo sapiens [5]; Homo sapiens, read-out: EC50) was ~21.5 µg/mL.
Molecule CC(Cl)C(=O)Nc1ccc(C2=NNC(=O)CC2)cc1 (stereo unspecified) has a Ratio [6] of 82.7, a Relative activity (Rattus norvegicus [1]) of 0.64 and a Relative activity (Homo sapiens [2]) of 1764. For the same molecule, the EC50 (Homo sapiens [3]; Homo sapiens, read-out: EC50) was 0.45 µg/mL (≈ 1.61 µM), the ED20 (Rattus norvegicus [4]) was 0.53 mg/kg and the ED33 (Rattus norvegicus [7]) was 22.6 mg/kg. The EC50 (Homo sapiens [5]; Homo sapiens, read-out: EC50) was 0.28 µg/mL (≈ 1 µM) and the Relative activity (Rattus norvegicus [8]) was 10.3.
Work on CC1CC(=O)NN=C1c1ccc(NC(=O)CCCCl)cc1 (stereo unspecified) yielded a Relative activity (Homo sapiens [2]) of 298, an EC50 (Homo sapiens [3]; Homo sapiens, read-out: EC50) of 1.63 µg/mL (≈ 5.3 µM) and an ED20 (Rattus norvegicus [4]) of 0.32 mg/kg. The EC50 (Homo sapiens [5]; Homo sapiens, read-out: EC50) was 1.66 µg/mL (≈ 5.39 µM).
In the case of O=C1CCC(c2ccc(NC(=O)CCCl)cc2)=NN1, the Ratio [6] is reported as 46.3, the Relative activity (Rattus norvegicus [1]) is reported as <0.34 and the Relative activity (Homo sapiens [2]) is reported as 549. The EC50 (Homo sapiens [3]; Homo sapiens, read-out: EC50) was 0.98 µg/mL (≈ 3.5 µM), the ED20 (Rattus norvegicus [4]) was > 1 mg/kg and the ED33 (Rattus norvegicus [7]) was 41.7 mg/kg. For the same molecule, the EC50 (Homo sapiens [5]; Homo sapiens, read-out: EC50) was 0.9 µg/mL (≈ 3.22 µM) and the Relative activity (Rattus norvegicus [8]) was 5.6.
For CCCCC(=O)Nc1ccc(C2=NNC(=O)CC2)cc1, the Relative activity (Rattus norvegicus [1]) was 0.34, the Relative activity (Homo sapiens [2]) was 148 and the EC50 (Homo sapiens [3]; Homo sapiens, read-out: EC50) was 2.64 µg/mL (≈ 9.66 µM). For the same molecule, the ED20 (Rattus norvegicus [4]) was 1 mg/kg and the EC50 (Homo sapiens [5]; Homo sapiens, read-out: EC50) was 3.34 µg/mL (≈ 12.2 µM).
In the case of C[N+]1(CC(=O)Nc2ccc(C3=NNC(=O)CC3)cc2)CCCC1.[Cl-], the Relative activity (Rattus norvegicus [1]) is reported as <0.34, the Relative activity (Homo sapiens [2]) is reported as <11 and the EC50 (Homo sapiens [3]; Homo sapiens, read-out: EC50) is reported as > 46.4 µg/mL. The ED20 (Rattus norvegicus [4]) was > 1 mg/kg and the EC50 (Homo sapiens [5]; Homo sapiens, read-out: EC50) was > 46.4 µg/mL.
For O=C1CCC(c2ccc(NC(=O)CN3CCOCC3)cc2)=NN1, the Relative activity (Rattus norvegicus [1]) was <0.34, the Relative activity (Homo sapiens [2]) was ~23 and the EC50 (Homo sapiens [3]; Homo sapiens, read-out: EC50) was ~46.4 µg/mL (≈ 147 µM). The ED20 (Rattus norvegicus [4]) was > 1 mg/kg and the EC50 (Homo sapiens [5]; Homo sapiens, read-out: EC50) was ~21.5 µg/mL (≈ 68 µM).
In the case of N/N=c1\[nH][nH]/c(=N\N)c2ccccc12 [DIHYDRALAZINE], the Relative activity (Rattus norvegicus [1]) is reported as 1, the Relative activity (Homo sapiens [2]) is reported as 3 and the EC50 (Homo sapiens [3]) is reported as 310 µg/mL (≈ 1630 µM). For the same molecule, the ED20 (Rattus norvegicus [4]) was 0.34 mg/kg and the EC50 (Homo sapiens [5]) was 149 µg/mL (≈ 783 µM).
With CC1CC(c2ccc(N)cc2)=NNC1=O (stereo unspecified) the Relative activity (Rattus norvegicus [1]) was <0.34, the Relative activity (Homo sapiens [2]) was 11 and the EC50 (Homo sapiens [3]; Homo sapiens, read-out: EC50) was 43.8 µg/mL (≈ 216 µM). The ED20 (Rattus norvegicus [4]) was > 1 mg/kg and the EC50 (Homo sapiens [5]; Homo sapiens, read-out: EC50) was 46.9 µg/mL (≈ 231 µM).
With CC1CC(=O)NN=C1c1ccc(NC(=O)C(C)(C)Br)cc1 (stereo unspecified) the Ratio [6] was 3.9, the Relative activity (Rattus norvegicus [1]) was 0.12 and the EC50 (Homo sapiens [3]; Homo sapiens, read-out: EC50) was 0.33 µg/mL (≈ 0.937 µM). For the same molecule, the ED20 (Rattus norvegicus [4]) was 2.93 mg/kg, the ED33 (Rattus norvegicus [7]) was 3.49 mg/kg and the Relative activity (Rattus norvegicus [8]) was 66.8.
